Activity calls are given as the source filed them. The rule behind the calls is not given here.
Key:
[1] = molecular target: T1, Peroxisome proliferator-activated receptor gamma (Homo sapiens) (UniProt P37231); assay: Transactivation of human PPARgamma expressed in human MCF7 cells harboring pPPRE3-tk-luc reporter at 10 uM after 24 hrs by luciferase reporter gene assay relative to control; assay type: cell-based
T1 sequence (whole entry): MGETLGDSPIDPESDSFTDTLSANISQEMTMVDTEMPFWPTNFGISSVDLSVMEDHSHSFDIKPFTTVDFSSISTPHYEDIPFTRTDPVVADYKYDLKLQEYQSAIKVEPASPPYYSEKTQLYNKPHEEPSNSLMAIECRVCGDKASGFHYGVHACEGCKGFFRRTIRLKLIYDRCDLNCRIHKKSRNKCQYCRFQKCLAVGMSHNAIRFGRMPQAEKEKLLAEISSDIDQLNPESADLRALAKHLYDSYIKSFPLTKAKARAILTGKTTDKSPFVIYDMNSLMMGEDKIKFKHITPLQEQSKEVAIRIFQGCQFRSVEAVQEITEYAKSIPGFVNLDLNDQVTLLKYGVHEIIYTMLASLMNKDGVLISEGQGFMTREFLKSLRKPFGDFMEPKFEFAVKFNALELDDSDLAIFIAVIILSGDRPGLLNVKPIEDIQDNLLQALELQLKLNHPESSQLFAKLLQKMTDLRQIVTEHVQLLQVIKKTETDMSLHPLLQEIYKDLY
Method in brief: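 MCF-7 cells transfected with a pPPRE3tk-luc reporter are exposed to compound (10μM) for 24 h. Luciferase activity is normalized to β-Gal activity and expressed as fold induction over a solvent control set to 1. Three independent experiments are run, each with duplicate transfections. Values are mean ± s.e.m.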

Rattus norvegicus [2] = species: Rattus norvegicus; assay: Blocking activity at AT1 receptor in rat aortic vascular smooth muscle cells assessed as inhibition of angiotensin-2-induced calcium flux at 10 uM preincubated for 20 mins followed by angiotensin-2 addition by Fura-2-AM dye based scanning fluorometric method relative to control
Method in brief: (§1)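 Rat aortic smooth muscle cells. Angiotensin II-mediated intracellular calcium release is followed by fluorescence. A first screen is run at a single concentration. Compounds that pass are retested at various concentrations to derive IC50, with losartan tested in each experiment. Values are expressed as the ratio of the compound's IC50 to losartan's IC50.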

Rattus norvegicus [3] = species: Rattus norvegicus; assay: Ratio of test compound IC50 to losartan IC50 for bocking activity at AT1 receptor in rat aortic vascular smooth muscle cells assessed as inhibition of angiotensin-2-induced calcium flux; method in brief: as §1
Rattus norvegicus [4] = assay: Antihypertensive activity in angiotensin 2-induced Wistar rat hypertensive model assessed as reduction in angiotensin 2-induced mean arterial pressure at 6 x 10^-5mol/kg, iv; assay type: functional, organism-based
Method in brief: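 Adult male Wistar rats; angiotensin II given as i.v. bolus at 10-10 mol/kg, with no pretreatment or after i.v. pretreatment at 6.10−5 mol/kg. Read-out is the change in mean arterial pressure in mm Hg, reported as mean ± sem.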

Activity [1] | inhibition (Rattus norvegicus [2]) | Ratio IC50 (Rattus norvegicus [3]) | SMILES | Activity (Rattus norvegicus [4])
Active |  |  | CC(C)(C)OC(=O)c1ccccc1-c1ccc(Cn2cc(COc3ccc(CC4SC(=O)NC4=O)cc3)nn2)cc1 (configuration not stated) | 
inactive | > 50% | 3.4 | O=C1NC(=O)C(Cc2ccc(OCc3cn(Cc4ccc(-c5ccccc5C(=O)O)cc4)cn3)cc2)S1 (configuration not stated) | 
Active | inactive |  | CCCCc1c(COc2ccc(CC3SC(=O)NC3=O)cc2)nnn1Cc1ccc(-c2ccccc2C(=O)O)cc1 (configuration not stated) | 
Active | inactive |  | Cc1c(C)c2c(c(C)c1OCc1ccc(-c3ccccc3C(=O)O)cc1)CCC(C)(COc1ccc(CC3SC(=O)NC3=O)cc1)O2 (configuration not stated) | 
Active | > 50% | 3.8 | CCCCc1nc(Cl)c(/C=C/C(=O)Oc2ccc(C[C@H](Nc3ccccc3C(=O)OC)C(=O)O)cc2)n1Cc1ccc(-c2ccccc2-c2nn[nH]n2)cc1 | 
Active | > 50% | 43.2 | CCCCCCCCCCCCOCc1c(Cl)nc(CCCC)n1Cc1ccc(-c2ccccc2-c2nn[nH]n2)cc1 | 
inactive | inactive |  | O=C1NC(=O)C(Cc2ccc(OCCc3cn(Cc4ccc(-c5ccccc5C(=O)O)cc4)nn3)cc2)S1 (configuration not stated) | 
Active | > 50% | 5 | CCCCc1nc(COc2ccc(CC3SC(=O)NC3=O)cc2)cn1Cc1ccc(-c2ccccc2C(=O)O)cc1 (configuration not stated) | 
Active |  |  | Cc1c(C)c2c(c(C)c1OCc1ccc(-c3ccccc3C(=O)O)cc1)CCC(C)(COc1ccc(/C=C3\SC(=O)NC3=O)cc1)O2 (configuration not stated) | 
inactive | < 50% |  | CCCCc1nc(Cl)c(COc2ccc(/C=C3\SC(=O)NC3=O)cc2)n1Cc1ccc(-c2ccccc2-c2nn[nH]n2)cc1 | 
Active |  |  | CC(C)(C)OC(=O)c1ccccc1-c1ccc(Cn2cc(CCOc3ccc(CC4SC(=O)NC4=O)cc3)nn2)cc1 (configuration not stated) | 
Active |  |  | COC(=O)c1ccccc1N[C@@H](Cc1ccc(OCC2(C)CCc3c(C)c(O)c(C)c(C)c3O2)cc1)C(=O)O (some centres not stated) | 
Active | > 50% | 11.1 | CCCCCS(=O)(=O)NC(=O)/C=C/c1c(Cl)nc(CCCC)n1Cc1ccc(-c2ccccc2-c2nn[nH]n2)cc1 | 
inactive | 78% |  | CCCCc1nc(Cl)c(CO)n1Cc1ccc(-c2ccccc2-c2nnn[nH]2)cc1 | Active
Active | > 50% | 3.2 | CCCCc1nc(Cl)c(/C=C/C(=O)Oc2ccc(CC3SC(=O)NC3=O)cc2)n1Cc1ccc(-c2ccccc2-c2nn[nH]n2)cc1 (configuration not stated) | 
Active |  |  | Cc1c(C)c2c(c(C)c1OCc1ccc(-c3ccccc3C(=O)OC(C)(C)C)cc1)CCC(C)(COc1ccc(/C=C3\SC(=O)NC3=O)cc1)O2 (configuration not stated) | 
inactive | > 50% | 0.4 | CCCCc1nc(Cl)c(CCCOc2ccc(CC3SC(=O)NC3=O)cc2)n1Cc1ccc(-c2ccccc2-c2nn[nH]n2)cc1 (configuration not stated) | 
Active |  |  | CCCc1nc2c(C)cc(-c3nc4ccccc4n3C)cc2n1Cc1ccc(-c2ccccc2C(=O)O)cc1 | 
Active | > 50% | 16.2 | CCCCc1nc(CCCOc2ccc(CC3SC(=O)NC3=O)cc2)cn1Cc1ccc(-c2ccccc2C(=O)O)cc1 (configuration not stated) | 
inactive | > 50% | 1.1 | CCCCc1ncc(CCCOc2ccc(CC3SC(=O)NC3=O)cc2)n1Cc1ccc(-c2ccccc2-c2nn[nH]n2)cc1 (configuration not stated) | 
Active | inactive |  | COC(=O)c1ccccc1N[C@@H](Cc1ccc(OCC2(C)CCc3c(C)c(OCc4ccc(-c5ccccc5C(=O)O)cc4)c(C)c(C)c3O2)cc1)C(=O)O (some centres not stated) | 
inactive | inactive |  | O=C1NC(=O)C(Cc2ccc(OCc3cn(Cc4ccc(-c5ccccc5C(=O)O)cc4)nn3)cc2)S1 (configuration not stated) | 
inactive | > 50% | 6.3 | CCCCc1nc(Cl)c(COc2ccc(CC3SC(=O)NC3=O)cc2)n1Cc1ccc(-c2ccccc2-c2nn[nH]n2)cc1 (configuration not stated) | Active

Source: ChEMBL document CHEMBL4270651, “Synthesis and evaluation of new designed multiple ligands directed towards both peroxisome proliferator-activated receptor-γ and angiotensin II type 1 receptor” (Eur J Med Chem, 2018)
